According to publication PMC5663466 (Journal of proteome research, 2017):

Columns and labels:
[1] = test system: protein and lipid kinases in HeLa cell lysate; test: Affinity pulldown-soluble competition in duplex SILAC-labeled HeLa cell lysate; assay type: binding, human; conditions: 50 μM soluble competitor against affinity matrix 7
Method in brief: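 HeLa cells SILAC-labelled for ≥5 doublings in Lys/Arg-free DMEM with 10% dialysed FBS, 200 μg/ml proline and 0.2 mM light or heavy Lys/Arg, then lysed in modified RIPA buffer. Lysate (300 μg, 2 mg/ml) was pre-incubated 20 min at 4°C with DMSO or test compound (1% DMSO final), then pulled down 3 h at 4°C. SILAC channel beads were combined after washing, digested on-bead with LysC then trypsin, and run as single-shot nanoLC-MS/MS.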

[2] = test system: tyrosine and serine/threonine kinases; conditions: cited from earlier work

Structure (SMILES) | number of protein and lipid kinases with specific interaction [1] | number of tyrosine and serine/threonine kinases inhibited [2]
COc1cc2c(Oc3ccc(NC(=O)C4(C(=O)Nc5ccc(F)cc5)CC4)cc3F)ccnc2cc1OCCCN1CCOCC1 [foretinib] | 29 | –
Cc1nc(Nc2ncc(C(=O)Nc3c(C)cccc3Cl)s2)cc(N2CCN(CCO)CC2)n1 [dasatinib] | – | over 30
